The values that follow come from ChEMBL document CHEMBL1144690, “Isolation of cytotoxic metabolites from targeted peruvian amazonian medicinal plants” (2008).

Molecules are shown by their SMILES. In brackets after ≈: the same amount, converted by molar mass. Activity calls are given as the source filed them. No cut-off for these calls is given here.

In test [1] the test system is NCI-H460. The test can be described thus: Cytotoxicity against human H460 cells. Type of test: functional. An outline of the steps: (§1)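 Cells in 96-well plates exposed to serial dilutions of test sample (maximum 62.5 µg/mL for crude extract and fractions) or solvent-dilution controls for 48 h at 37 °C. Growth measured colorimetrically by sulforhodamine B staining, with percent inhibition taken against controls. GI50 is the concentration giving 50% absorbance reduction versus solvent controls, obtained by linear regression.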

The test system of test [2] is DU-145. Briefly: Cytotoxicity against human DU145 cells. Type of test: functional. In short, it runs like this: as §1
The test system of test [3] is MCF7. The test can be described thus: Cytotoxicity against human MCF7 cells. The test is classed as functional. In short, it runs like this:
as §1

In test [4] the test system is M14. Briefly: Cytotoxicity against human M14 cells. The test is classed as functional. In short, it runs like this:
as §1

For test [5], the system named is HT-29. Briefly: Cytotoxicity against human HT29 cells. Type of test: functional. An outline of the steps:
as §1

Test [6] concerns PC-3. The test can be described thus: Cytotoxicity against human PC3 cells. The test is classed as functional. In short, it runs like this:
as §1

The test system of test [7] is K562. Briefly: Cytotoxicity against human K562 cells. The test is classed as functional. An outline of the steps:
as §1

For test [8], the system named is Vero. The test can be described thus: Cytotoxicity against african green monkey Vero cells. Type of test: functional. The settings on record: Chlorocebus sabaeus. An outline of the steps:
as §1

Test [9] deals with Mycobacterium tuberculosis. Briefly: Antimicrobial activity against Mycobacterium tuberculosis H37Rv at 25 ug/ml. Type of test: functional, organism-based.
In test [10] the test system is ME-180. Briefly: Cytotoxicity against human ME180 cells. Type of test: functional. In short, it runs like this: as §1
The subject of test [11] is Mycobacterium tuberculosis. The test can be described thus: Antimicrobial activity against Mycobacterium tuberculosis H37Rv. Type of test: functional. In short, it runs like this: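 Tetrazolium microplate assay (TEMA) run in vitro against the drug-sensitive M. tuberculosis H37Rv strain.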

On to `COc1ccc(CCC(=O)c2c(O)cc(O)cc2OC)cc1`, for which the GI50 (commonly the concentration at which growth is held to half of that of the control) in test [1] turned out to be 44.7 µg/mL (≈ 148 µM); in [2], 41.7 µg/mL (≈ 138 µM); in test [3], 22.9 µg/mL (≈ 75.7 µM); in [4], 40.3 µg/mL (≈ 133 µM); in test [5], 35.5 µg/mL (≈ 117 µM); in test [6], 46.3 µg/mL (≈ 153 µM). For the same compound, the GI50 was found to be 7.4 µg/mL (≈ 24.5 µM) in test [7] and 40.4 µg/mL (≈ 134 µM) in test [8]. For the same compound, in [9], the outcome was inactive.
For the compound `Cc1cc(O)c2c(c1)C(=O)c1ccc(O)c(O)c1C2=O`, the GI50 in test [1] turned out to be 4.8 µg/mL (≈ 17.8 µM); in test [10], 13.2 µg/mL (≈ 48.8 µM); in test [2], 7.9 µg/mL (≈ 29.2 µM); in test [3] it was 7.3 µg/mL (≈ 27 µM); in test [4], 13.6 µg/mL (≈ 50.3 µM); in test [5], 6.5 µg/mL (≈ 24.1 µM). Also, the GI50 in test [6] was 8.7 µg/mL (≈ 32.2 µM); in [7], 12.5 µg/mL (≈ 46.3 µM). Moreover, in test [9], the result was inactive.
With `COc1cc(O)cc(O)c1C(=O)CCc1ccc2c(c1)OCO2`, the GI50 in test [1] is 27.4 µg/mL (≈ 86.6 µM); in test [2], 22.4 µg/mL (≈ 70.8 µM); in test [3], 18.9 µg/mL (≈ 59.8 µM); in [4], 23.4 µg/mL (≈ 74 µM); in test [5], 27.6 µg/mL (≈ 87.3 µM); in [6] it was 24.5 µg/mL (≈ 77.5 µM). Also, the GI50 amounted to 8.4 µg/mL (≈ 26.6 µM) in test [7] and 28.4 µg/mL (≈ 89.8 µM) in test [8]. Besides, the result in test [9] was inactive.
On to `C=C(C)[C@@H]1CC[C@]2(C(=O)O)CC[C@]3(C)[C@H](CC[C@@H]4[C@@]5(C)CC[C@H](O)C(C)(C)[C@@H]5CC[C@]43C)[C@@H]12` [BETULINIC ACID], for which the GI50 in test [1] is 29.7 µg/mL (≈ 65 µM); in test [10], 27.8 µg/mL (≈ 60.9 µM); in [2], 35.3 µg/mL (≈ 77.3 µM); in test [3] it was more than 62.5 µg/mL; in test [4], 32.6 µg/mL (≈ 71.4 µM); in test [5], 30.9 µg/mL (≈ 67.7 µM). Besides, the results for the GI50 in [6], in [7] and in [8] were 31.3 µg/mL (≈ 68.5 µM), 10.8 µg/mL (≈ 23.6 µM) and 30.6 µg/mL (≈ 67 µM), respectively. Besides, in test [9], the outcome was inactive.
Regarding `C/C=C1/CN2CC[C@@]34c5ccccc5N5/C=C6/[C@H]7C[C@@H]8N(CC[C@@]89c8ccccc8N(/C=C(/[C@H]1C[C@H]23)[C@H]54)[C@@H]69)C/C7=C/C` [BISNORDIHYDROTOXIFERINE], the GI50 in test [1] is 1.6 µg/mL (≈ 2.89 µM); in test [10], 1.9 µg/mL (≈ 3.44 µM); in test [2] it was 4.5 µg/mL (≈ 8.14 µM); in test [3], 2 µg/mL (≈ 3.62 µM); in test [4], 1.6 µg/mL (≈ 2.89 µM); in test [5] it was more than 1 µg/mL. Moreover, the GI50 in [6] was 2.1 µg/mL (≈ 3.8 µM); in [7] it was less than 1 µg/mL; in [8], 2.7 µg/mL (≈ 4.88 µM). In addition, it took 12.5 µg/mL (≈ 22.6 µM) to inhibit growth in [11] (MIC).
Consider `Cc1cc(O)c2c(c1)C(=O)c1cccc(O)c1C2=O` [CHRYSOPHANOL], for which the concentration for 50% growth inhibition (GI50) in test [1], in [10], in [2], in [3], in test [4] and in [5] was more than 62.5 µg/mL each time. The concentration for 50% growth inhibition (GI50) in [6], in [7] and in test [8] was more than 62.5 µg/mL throughout. Further, the outcome in test [9] was inactive.
As for `C[C@]12C=C[C@@]3(CC[C@H]4[C@@](C)(CCC[C@@]4(C)C(=O)O)[C@@H]3CC1)C2` [MONOGINOIC ACID], the 50% growth inhibitory concentration (GI50) in test [7] is more than 62.5 µg/mL.
The compound `CCCCCCCCCCCCCC(=O)O[C@@H]1[C@@H](C)[C@@]2(O)[C@@H](C=C(CO)C[C@]3(O)C(=O)C(C)=C[C@@H]23)[C@@H]2C(C)(C)[C@]12OC(C)=O` [PHORBOL MYRISTATE ACETATE] returned a GI50 in test [7] of 0.00012 µg/mL.
